Measured values of several laboratories.
Lines come from different studies, so protocols differ.
HDAC2: Histone deacetylase 2 (HDAC2, Homo sapiens, UniProt Q92769)
HTR2A: 5-hydroxytryptamine receptor 2A (HTR2A, Homo sapiens, UniProt P28223)
PPO3: PPO3 (Agaricus bisporus, UniProt C7FF04)
PDE4A: 3',5'-cyclic-AMP phosphodiesterase 4A (PDE4A, Homo sapiens, UniProt P27815)

| Compound | target | assay | IC50 [µM] |
| --- | --- | --- | --- |
| Nc1ccccc1NC(=O)c1ccc(CNc2ccc(NC3=C(Cl)C(=O)c4cccnc4C3=O)cc2)cc1 | HDAC2 | enzyme activity, inhibitor | 0.415 |
| O=C(c1cc(C2CCNC2)[nH]n1)N1CCC(c2cccc(Cl)c2)C1 (stereo not drawn) | HTR2A | calcium signal, antagonist | 19.3 |
| Cc1ccc(-c2cc(-c3ccc(-c4cc(-c5ccc(C)cc5)nc(N)n4)cc3)nc(N)n2)cc1 | PPO3 | enzyme activity, inhibitor, absorbance | 37.2 |
| CN(C(=O)c1cn[nH]n1)C1CCN(CCc2cccc(Cl)c2Cl)C1 (stereo not drawn) | HTR2A | calcium signal, antagonist | 0.907 |
| Nc1nc(-c2ccc(F)cc2)cc(-c2ccc(-c3cc(-c4ccc(F)cc4)nc(N)n3)cc2)n1 | PPO3 | enzyme activity, inhibitor, absorbance | 46 |
| C=CC(=O)N1CCCN(C(=O)c2cc(Sc3cnc(NC(=O)C4CC4)s3)c(C)cc2OC)C[C@H]1C | Tyrosine-protein kinase TXK (TXK, Homo sapiens, UniProt P42681) | enzyme activity, inhibitor | 0.261 |
| CCN(Cc1cc(Br)ccc1O)C(=O)C(N)Cc1ccco1 (stereo not drawn) | HTR2A | calcium signal, antagonist | 27 |
| Nc1nc(-c2ccc(Br)cc2)cc(-c2ccc(-c3cc(-c4ccc(Br)cc4)nc(N)n3)cc2)n1 | PPO3 | enzyme activity, inhibitor, absorbance | 40.9 |
| O=C(NO)c1cncc(OS(=O)(=O)Oc2ccc(C(F)(F)F)cc2)c1 | HDAC2 | enzyme activity, inhibitor, fluorescence | 5.61 |
| CN(C)C(=O)c1cc2cnc(Nc3ccc(N4CCNCC4)cn3)nc2n1C1CCCC1 | PDE4A | enzyme activity, inhibitor, TR-FRET | 0.25 |
| O=C(NO)c1cncc(OS(=O)(=O)Oc2ccc3ccccc3c2)c1 | HDAC2 | enzyme activity, inhibitor, fluorescence | 1.46 |
| CCc1c(C)nc(-c2ccc(Cl)s2)nc1Nc1ccc(CC(=O)O)cc1 | PDE4A | enzyme activity, inhibitor, FP | ~3.7 |
